Shown are actives, neighbours in structure and some others; about 2.3% of the full set was active somewhere.
OXTR agonist: human OXTR agonism | P30559 | CHO-OTR cells, Fluo-8 calcium fluorescence; normalized: DMSO 0%, oxytocin 100% | activation, % at 3 µM | hit rate 0.32% among 320,000 | AID 2435;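 active = activation above the mean of all tested compounds plus 3 SD, cutoff set per screening run, cut at about 20% in these data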;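 also: peak over basal fluorescence ratio from a 100 s FLIPR kinetic read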
V1aR counter: activates human V1a receptor in oxytocin agonist counter-screen; P37288; CHO-V1R cells, Fluo-8 calcium fluorescence, agonist mode; 0% DMSO, 100% 3 nM vasopressin; activation, % at 3 µM; hit rate 0.25% among 320,000; AID 2797;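 active = activation above the mean activation of all tested compounds plus 3 SD, per screening run, cut at about 20% in these data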;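 also: signal is peak over basal fluorescence ratio across a 100 second FLIPR read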
TAAR1 antagonist: human TAAR1 antagonism. CHO RD-HGA16 TAAR1, Fluo-8 calcium fluorescence, antagonist. hit rate 1.5% among 360,000. inhibition, % at 3 µM. AID 624466;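 active = inhibition above a per-plate cutoff, the mean inhibition of test compounds on that plate plus 3 SD, cut at about 49% in these data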
Target sequence (Q96RJ0 whole entry, looked up): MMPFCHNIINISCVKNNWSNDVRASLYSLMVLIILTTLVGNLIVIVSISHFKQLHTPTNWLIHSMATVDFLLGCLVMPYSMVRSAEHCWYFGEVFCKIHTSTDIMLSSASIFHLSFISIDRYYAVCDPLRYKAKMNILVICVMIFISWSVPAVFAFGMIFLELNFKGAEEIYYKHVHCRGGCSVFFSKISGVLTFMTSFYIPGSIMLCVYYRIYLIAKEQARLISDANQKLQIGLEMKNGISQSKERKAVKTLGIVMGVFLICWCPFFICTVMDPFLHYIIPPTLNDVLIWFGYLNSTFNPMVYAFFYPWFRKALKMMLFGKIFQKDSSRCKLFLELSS
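Assay system: CHO-derived RD-HGA16 cells stably expressing human TAAR1 plus Gα16. Timing: 140 s kinetic read after compound, 140 s after agonist. Technique: kinetic Fluo-8 calcium fluorescence measurement. Measure: % inhibition of agonist calcium response.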
OXTR potentiator: potentiators of human oxytocin receptor; CHO-OTR cells, Fluo-8 calcium fluorescence, potentiator mode; 0% = oxytocin EC15, 100% = EC100; activation, % at 3 µM; hit rate 0.061% among 320,000;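 active = activation above that plate's cutoff, the mean activation of tested compounds plus 3 SD, cut at about 6.6% in these data, passing the limit was not always enough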
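Material: CHO-OTR cells, human receptor; compound dosing: single dose, 3.0 µM nominal final compound concentration; schedule: 6 min compound pre-incubation at room temperature, 100 s kinetic read; measured by: kinetic Fluo-8 calcium fluorescence; read-out basis: % activation vs EC15 and EC100 oxytocin; controls: EC15 oxytocin alone as 0%, 75 nM oxytocin as 100%; replicates: singlicate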
TAAR1 ag: agonists of human TAAR1; activation, % at 3 µM; CHO RD-HGA16 TAAR1, Fluo-8 calcium fluorescence; vehicle wells 0%, saturating PEA agonist 100%; hit rate 0.99% among 360,000;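 active = activation above the mean activation of all test compounds in the run plus 3 SD, cut at about 38% in these data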
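test system = CHO RD-HGA16 cells carrying human TAAR1 plus Gα16 | schedule = 17-24 h seeding, 75 min 37 °C dye, 30 min RT | compound dosing = 3 µM single concentration | control set = DMSO and PEA EC100 | replicates = n 1 | signal = Fluo-8 fluorescence, 5 s baseline then 140 s kinetic read | measure = percent activation vs PEA EC100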
Hits are given with their value; i = inactive; nt = no result shown.

SMILES | OXTR agonist | V1aR counter | TAAR1 antagonist | OXTR potentiator | TAAR1 ag
CCN(CC)CCNC(=O)c1ccc(NC(=O)c2ccc(COc3ccccc3)cc2)cc1 | nt | nt | 52 | nt | i
CCN1C(=O)N/C(=C/c2ccc(Sc3ccc(C)cc3)o2)C1=O | i | i | 65 | i | i
Nc1ccc2nc3c(=O)n(CCc4ccccc4)c(=O)[nH]c3nc2c1 | 96 | 69 | i | i | 56
COc1ccc(NC(=O)c2ccc(CN3CCN(c4ccccc4)CC3)cc2)cc1 | i | i | i | i | 40
CS(=O)(=O)Nc1cccc(NC(=O)C2Cc3c(-c4cccc(C(N)=O)c4)ccnc3O2)c1 (centres undefined) | nt | nt | i | nt | i
COc1cc(N=c2c([N+](=O)[O-])nn(-c3ccc4c(c3)OCCO4)n2O)cc(OC)c1 | i | i | i | i | i
CC[n+]1c(/C=C/C=C/N(C(C)=O)c2ccccc2)sc2ccccc21 | i | i | 102 | i | i
CCCCCCCCOc1ccc(C2CC(=O)NC2=O)cc1 (centres undefined) | i | i | i | i | i
CSC1=NSC2=NC(=O)/C(=C\c3cccs3)C(=N)N12 | i | i | i | i | i
CCOc1cc(CNCCc2ccc(S(N)(=O)=O)cc2)cc(Cl)c1OCc1ccccc1 | 37 | 22 | nt | i | nt
CN1Cc2sc(NC(=S)NC(=O)c3ccccc3)c(C#N)c2CC1(C)C | 32 | 34 | i | i | i
COc1ccc2c(C#CCCO)c(-c3ccc(S(C)(=O)=O)cc3)sc2c1 | i | i | 62 | i | i
CC(=O)/C(=N/Nc1ccccc1[N+](=O)[O-])N1CCCc2ccccc21 | i | i | i | i | i
O=C(c1ncn(Cc2ccccc2)c1C(=O)N1CCc2ccccc2C1)N1CCc2ccccc2C1 | i | i | i | i | 40.9
O=C(CSc1nc2[nH]ncc2c(=O)[nH]1)N1CCCC1 | i | i | i | i | i
CN(CC(=O)Nc1cc([N+](=O)[O-])ccc1Cl)Cc1ccc(Br)cc1 | i | i | i | i | i
CCCCCc1c(C)nc(Nc2ccccc2)[nH]c1=O | i | i | i | i | 38
CC(C)(C)OC(=O)N(CCc1ccccc1)Cc1ccc(OCc2cccc(NC(=O)C3CCCC3)c2)cc1 | nt | nt | i | nt | i
O=C(N/N=C/C(Br)=C\c1ccccc1)c1ccc2nc[nH]c2c1 | i | i | 54 | i | i
O=C(O)c1cc(NN=Nc2cccc(S(=O)(=O)O)c2)cc([N+](=O)[O-])c1 | i | i | i | i | i
COc1ccc2[nH]cc(C(=O)CCl)c2c1 | i | i | i | i | i
COc1cccc(NC(=O)Nc2cccn(Cc3ccccc3)c2=O)c1 | i | i | i | i | i
O=C(COc1ccccc1)Nc1ccc(CSc2ccccc2)cc1 | i | i | 51 | i | i
C=CCn1c(SCC(=O)c2cc(C)n(CC3CCCO3)c2C)nnc1-c1ccccc1 (centres undefined) | i | i | i | i | i
Cc1ccc(S(=O)(=O)N2[C@@H](c3ccc(Cl)cc3)C(C(=O)O)=CC[C@H]2c2cccc(Cl)c2)cc1 | i | i | i | i | i
SMILES | OXTR agonist | V1aR counter | TAAR1 antagonist | OXTR potentiator | TAAR1 ag
CSC1=NSC2=NC(=O)/C(=C/c3coc4ccccc4c3=O)C(=N)N12 | 176.2 | 87.6 | 104.4 | i | 374.6
CCN(CC)C(=O)Cn1cc(C(=O)C(=O)NCC2COc3ccccc3O2)c2ccccc21 (centres undefined) | i | i | i | i | i
CCCCc1c(O)nc(SCC(=O)N2CCCCCC2)[nH]c1=O | i | i | i | i | i
CC(=O)Nc1ccccc1NC(=O)c1ccccc1-c1ccccc1 | i | i | i | i | i
O=C(NCCc1ccccc1)C1CCCN(S(=O)(=O)c2cccnc2)C1 (centres undefined) | i | i | i | i | 39.8
CN(C)S(=O)(=O)c1cc(NC(=O)c2cc(=O)c3ccccc3o2)ccc1Cl | i | i | i | i | 43.8
CCn1nnnc1SCC(=O)Nc1ccc(OC)cc1 | i | i | i | i | i
O=C(Nc1nnc(-c2ccccc2)o1)c1nc2ccccc2s1 | 87.5 | 83.1 | i | i | 154.4
N#CC1C(=O)c2ccccc2C1c1ccccc1 (centres undefined) | nt | nt | 67 | nt | i
CCCCn1c(=O)[nH]c2nc3cc(N)ccc3nc2c1=O | 50 | 30 | i | i | i
O=C(CN1CCN(Cc2ccc3c(c2)OCO3)CC1)c1c[nH]c2ccccc12 | i | i | i | i | 38.1
N=C1/C(=C\c2ccc(OC(=O)c3ccc(F)cc3)cc2)C(=O)N=C2SC(N3CCOCC3)=NN12 | i | i | i | i | i
CC(C(=O)O)N1C(=O)c2ccccc2C1=O (centres undefined) | i | i | i | i | i
C=CCN(c1ccccc1Cl)S(=O)(=O)c1cccc(C(=O)NCCc2ccc(OC)cc2)c1 | i | i | 61 | i | i
O=C1NC(Cc2ccc(O)cc2)c2nc3ccc(F)cc3c(=O)n2-c2cc3ccccc3cc21 (centres undefined) | nt | nt | 50.3 | nt | i
COc1cc(CNCCO)cc(Br)c1OCc1ccccc1Cl | i | i | i | i | i
CCOC(=O)COc1ccc(CCNC(C)=O)cc1 | i | i | i | i | i
CCn1ncc(C2=NOC(C(=O)Nc3cnn(C45CC6CC(CC(C6)C4)C5)c3)C2)c1C (centres undefined) | 35.5 | 25.2 | nt | i | nt
CC1=CC2=NC(=O)/C(=C\c3cc(C)n(-c4cccc(Cl)c4)c3C)C(=N)N2O1 | i | i | i | i | i
OCCNCC(O)Cn1c2ccccc2c2ccccc21 (centres undefined) | i | i | i | i | i
COc1ccc(/C=N/n2cncn2)cc1Cn1cc([N+](=O)[O-])cn1 | i | i | i | i | i
COc1ccc(-c2csc(Nc3ccc(S(=O)(=O)Nc4cc(C)on4)cc3)n2)cc1C | i | i | 49.0 | i | i
O=C(Nc1cccc(-n2cnnn2)c1)c1cc(Cl)nc(Cl)c1 | i | i | i | i | 49
Cn1nc(C(C)(C)C)cc1C(=O)N1CCCCC1c1cc(C(=O)Nc2cccc3c2CCCC3)no1 (centres undefined) | nt | nt | i | nt | i
S=C(Nc1ccc(Cl)cc1)NC1CC2CCC(C1)N2Cc1ccccc1 (centres undefined) | 21 | i | i | i | i
CCCCC(=O)Nc1ncc(S(=O)(=O)c2ccc([N+](=O)[O-])cc2)s1 | i | i | i | i | 54.8
CC(C)(C)c1ccc(C(=O)Nc2cccc(-n3cnnn3)c2)cc1 | i | i | 58 | i | i

Bioassay records from PubChem.
